According to the RNAGym collection of RNA variant scans (doi:10.1126/science.aae0568):
Variants at the floor of the assay were thinned out.

B1: tRNA (parent)
chain: GUUCCGUUGGCGUAAUGGUAACGCGUCUCCCUCCUAAGGAGAAGACUGCGGGUUCGAGUCCCGUACGGAACG

Variants of: B1
Assay: yeast fitness relative to wild type (ratio to wild type); higher = fitter; tRNA-Arg(CCU), competitive growth, 37 C, YPD
How it was run: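 Variants of the tRNA-Arg(CCU) gene were chemically synthesised with a 3% per-site mutation rate across 69 sites and placed at the native genomic locus in Saccharomyces cerevisiae. Six parallel replicates of the pooled strains were competed in YPD at 37°C for 24 hours, and gene amplicons from the start and end populations were read by 100-nucleotide paired-end sequencing. Darwinian fitness relative to wild type was derived from changes in genotype frequencies. Genotypes required ≥ 100 starting reads, and estimates < 0.5 were set to 0.5.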

Q: Which yeast fitness does the source give for U3C G9C C11U C30G A43C here?
A: 0.519

Q: With U3C G9C C11U C30G A43C C55U as the variant, how does the yeast fitness read?
A: ≤ 0.5

Q: With U3C G9C C11U C30G A43C U64C as the variant, how does the yeast fitness read?
A: ≤ 0.5

Q: For U3C G9C C11U C30G C55A A69C, which yeast fitness is on record?
A: ≤ 0.5

Q: With U3C G9C C30G A43C as the variant, how does the yeast fitness read?
A: ≤ 0.5

Q: Which yeast fitness does the source give for U3C G9C C46U here?
A: 0.567

Q: With U3C G10A as the variant, how does the yeast fitness read?
A: 0.718

Q: Which yeast fitness does the source give for U3C G10A A40C C55G here?
A: ≤ 0.5

Q: For U3C G10A C22A C24G U54C, which yeast fitness is on record?
A: ≤ 0.5

Q: For U3C G10A U13C G58C, which yeast fitness is on record?
A: ≤ 0.5

Q: With U3C G10A U54C G56C G58A as the variant, how does the yeast fitness read?
A: 0.553

Q: Which yeast fitness does the source give for U3C G10C C11G C24G here?
A: ≤ 0.5

Q: With U3C G10C C22U C55G as the variant, how does the yeast fitness read?
A: ≤ 0.5

Q: For U3C G10C C27U, which yeast fitness is on record?
A: ≤ 0.5

Q: For U3C G10C C30U U54A, which yeast fitness is on record?
A: ≤ 0.5

Q: For U3C G12A A20C G23C G56C A65C G68A, which yeast fitness is on record?
A: ≤ 0.5

Q: With U3C G12A A37C A45U G48C as the variant, how does the yeast fitness read?
A: 0.591

Q: Which yeast fitness does the source give for U3C G12A A37C A45U G48C C66U G67C A70G here?
A: ≤ 0.5

Q: With U3C G12A A45U A69C as the variant, how does the yeast fitness read?
A: ≤ 0.5

Q: With U3C G12A C29G C34U A36C C61A as the variant, how does the yeast fitness read?
A: 0.587

Q: For U3C G12A C29G C34U A36C G56C, which yeast fitness is on record?
A: ≤ 0.5

Q: With U3C G12A C30U G44A C61U as the variant, how does the yeast fitness read?
A: ≤ 0.5

Q: Which yeast fitness does the source give for U3C G12A C31G U59A here?
A: 0.537

Q: For U3C G12A C49U, which yeast fitness is on record?
A: 0.569

Q: Which yeast fitness does the source give for U3C G12A U28C A37C A45U G48C here?
A: ≤ 0.5

Q: With U3C G12A U28C G48C G63C as the variant, how does the yeast fitness read?
A: ≤ 0.5

Q: Which yeast fitness does the source give for U3C G12C here?
A: 0.716

Q: Which yeast fitness does the source give for U3C G12C A20G A43G C61U here?
A: ≤ 0.5

Q: Which yeast fitness does the source give for U3C G12C A20U C22G G50A C61A here?
A: ≤ 0.5

Q: Which yeast fitness does the source give for U3C G12C A37U G51A C62U here?
A: 0.607

Q: Which yeast fitness does the source give for U3C G12C A37U G51A C62U G63A here?
A: ≤ 0.5

Q: With U3C G17A C29U C33U C60G as the variant, how does the yeast fitness read?
A: ≤ 0.5

Q: Which yeast fitness does the source give for U3C G17A C60A C66U here?
A: ≤ 0.5

Q: With U3C G17C A40G U54C as the variant, how does the yeast fitness read?
A: 0.59

Q: For U3C G17C C29G C49G, which yeast fitness is on record?
A: 0.885

Q: For U3C G17U C31A, which yeast fitness is on record?
A: ≤ 0.5

Q: Which yeast fitness does the source give for U3C G18A U32G A37G A43C G51A here?
A: ≤ 0.5

Q: With U3C G18A U32G A43C G51A as the variant, how does the yeast fitness read?
A: 0.626

Q: With U3C G18A U53A U54G A70G as the variant, how does the yeast fitness read?
A: ≤ 0.5

Q: Which yeast fitness does the source give for U3C G18A U53A U54G G63A here?
A: ≤ 0.5

Q: Which yeast fitness does the source give for U3C G18C C31G U59A G67A here?
A: ≤ 0.5

Q: With U3C G23A as the variant, how does the yeast fitness read?
A: 0.701

Q: For U3C G23A C30U C33A G41C A42U, which yeast fitness is on record?
A: ≤ 0.5

Q: For U3C G23A C34U A40U A42U U64A, which yeast fitness is on record?
A: ≤ 0.5

Q: Which yeast fitness does the source give for U3C G23A U35G A42G here?
A: ≤ 0.5

Q: Which yeast fitness does the source give for U3C G23C C27G C61G here?
A: 0.539

Q: With U3C G23C C27G G39A C66U as the variant, how does the yeast fitness read?
A: ≤ 0.5

Q: With U3C G23C C62G as the variant, how does the yeast fitness read?
A: 0.535

Q: Which yeast fitness does the source give for U3C G25A here?
A: 0.968

Q: With U3C G25A A42C as the variant, how does the yeast fitness read?
A: ≤ 0.5

Q: Which yeast fitness does the source give for U3C G25A G68C A69G here?
A: 1.08

Q: Which yeast fitness does the source give for U3C G25C A37U G44A here?
A: 0.705

Q: With U3C G25C C34U G56A as the variant, how does the yeast fitness read?
A: ≤ 0.5

Q: With U3C G25C C62U G68A as the variant, how does the yeast fitness read?
A: 0.796

Q: For U3C G25C G41C C46U A65U, which yeast fitness is on record?
A: ≤ 0.5

Q: For U3C G38A C61U, which yeast fitness is on record?
A: 0.564

Q: For U3C G38C A57U A70G, which yeast fitness is on record?
A: 0.622

Q: Which yeast fitness does the source give for U3C G38C A65U C66U here?
A: 0.555

Q: With U3C G39A G67U as the variant, how does the yeast fitness read?
A: ≤ 0.5

Q: With U3C G39C as the variant, how does the yeast fitness read?
A: 0.695

Q: Which yeast fitness does the source give for U3C G39C A43G G44C A45U C49G G67C here?
A: ≤ 0.5

Q: With U3C G39C G63A as the variant, how does the yeast fitness read?
A: 0.533

Q: With U3C G41A as the variant, how does the yeast fitness read?
A: 0.879

Q: For U3C G41C, which yeast fitness is on record?
A: 0.824

Q: For U3C G44A, which yeast fitness is on record?
A: 0.993

Q: For U3C G44C, which yeast fitness is on record?
A: 0.908

Q: For U3C G44C A70C, which yeast fitness is on record?
A: 0.602

Q: Which yeast fitness does the source give for U3C G44C C60G here?
A: 0.562

Q: With U3C G44C U59A as the variant, how does the yeast fitness read?
A: ≤ 0.5

Q: Which yeast fitness does the source give for U3C G48A U54A here?
A: 0.534

Q: Which yeast fitness does the source give for U3C G48C G67C here?
A: ≤ 0.5

Q: Which yeast fitness does the source give for U3C G50A C61U here?
A: 0.671

Q: With U3C G50A G68C as the variant, how does the yeast fitness read?
A: 0.609

Q: With U3C G50C as the variant, how does the yeast fitness read?
A: 0.714

Q: For U3C G51C C66U, which yeast fitness is on record?
A: ≤ 0.5

Q: With U3C G56C as the variant, how does the yeast fitness read?
A: 0.67

Q: Which yeast fitness does the source give for U3C G63A A70U here?
A: 0.655

Q: Which yeast fitness does the source give for U3C G63C U64C here?
A: 0.631

Q: For U3C G67C, which yeast fitness is on record?
A: 0.783

Q: Which yeast fitness does the source give for U3C G67U here?
A: 0.839

Q: With U3C G68A as the variant, how does the yeast fitness read?
A: 0.866

Q: Which yeast fitness does the source give for U3C G68C here?
A: 0.845

Q: For U3C U7A A20G C31U A57C G67C, which yeast fitness is on record?
A: ≤ 0.5
